Experimental data taken from ChEMBL document CHEMBL4715736, “Identification of anticancer agents based on the thieno[2,3-b]pyridine and 1H-pyrazole molecular scaffolds” (2016).

Tests used:
Type in all cases: functional
IGROV-1 = experiment: Growth inhibition of human IGROV-1 cells assessed as cell growth at 1 uM incubated for 48 hrs by sulforhodamine B assay relative to control; conditions: read-out: Activity
NCI-H23 [1] = experiment: Growth inhibition of human NCI-H23 cells assessed as cell growth at 0.1 uM incubated for 48 hrs by sulforhodamine B assay relative to control; conditions: read-out: Activity
NCI-H23 [2] = experiment: Growth inhibition of human NCI-H23 cells assessed as cell growth at 0.01 uM incubated for 48 hrs by sulforhodamine B assay relative to control; conditions: read-out: Activity
HOP-92 [3] = experiment: Growth inhibition of human HOP-92 cells assessed as cell growth at 1 uM incubated for 48 hrs by sulforhodamine B assay relative to control; conditions: read-out: Activity
U-251 = experiment: Growth inhibition of human U-251 cells assessed as cell growth at 1 uM incubated for 48 hrs by sulforhodamine B assay relative to control; conditions: read-out: Activity
786-0 = experiment: Growth inhibition of human 786-0 cells assessed as cell growth at 100 uM incubated for 48 hrs by sulforhodamine B assay relative to control; conditions: read-out: Activity
SR = experiment: Growth inhibition of human SR cells assessed as cell growth at 0.01 uM incubated for 48 hrs by sulforhodamine B assay relative to control; conditions: read-out: Activity
A498 = experiment: Growth inhibition of human A498 cells assessed as cell growth at 1 uM incubated for 48 hrs by sulforhodamine B assay relative to control; conditions: read-out: Activity
Outline: (§1)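 NCI Developmental Therapeutics Program NCI60 panel. Compounds that were active in the 10 µM one-dose screen went on to dose–response testing. Growth at each concentration is expressed relative to untreated control (100%). GI50 (concentration giving 50% of maximal inhibition of proliferation) and TGI (concentration giving total growth inhibition) were derived from the curves.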

SF-539 = experiment: Growth inhibition of human SF-539 cells assessed as cell growth at 0.01 uM incubated for 48 hrs by sulforhodamine B assay relative to control; conditions: read-out: Activity
SW-620 = experiment: Growth inhibition of human SW-620 cells assessed as cell growth at 1 uM incubated for 48 hrs by sulforhodamine B assay relative to control; conditions: read-out: Activity
M14 = experiment: Growth inhibition of human M14 cells assessed as cell growth at 1 uM incubated for 48 hrs by sulforhodamine B assay relative to control; conditions: read-out: Activity
KM12 = experiment: Growth inhibition of human KM12 cells assessed as cell growth at 0.01 uM incubated for 48 hrs by sulforhodamine B assay relative to control; conditions: read-out: Activity
SF-295 = experiment: Growth inhibition of human SF-295 cells assessed as cell growth at 100 uM incubated for 48 hrs by sulforhodamine B assay relative to control; conditions: read-out: Activity
SNB-19 = experiment: Growth inhibition of human SNB-19 cells assessed as cell growth at 0.01 uM incubated for 48 hrs by sulforhodamine B assay relative to control; conditions: read-out: Activity
T47D = experiment: Growth inhibition of human T47D cells incubated for 48 hrs by sulforhodamine B assay
Outline: (§2)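 NCI DTP 60-line human tumour panel. Dose-response curves were run only for ligands active in the initial 10 µM screen. GI50 (concentration giving 50% of maximal inhibition of proliferation) and TGI (concentration giving total growth inhibition) were derived from these curves.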

HOP-92 [4] = experiment: Growth inhibition of human HOP-92 cells assessed as cell growth at 0.01 uM incubated for 48 hrs by sulforhodamine B assay relative to control; conditions: read-out: Activity
OVCAR-5 = experiment: Growth inhibition of human OVCAR-5 cells assessed as cell growth at 1 uM incubated for 48 hrs by sulforhodamine B assay relative to control; conditions: read-out: Activity
NCI/ADR-RES = experiment: Growth inhibition of human NCI/ADR-RES cells incubated for 48 hrs by sulforhodamine B assay
Outline: (§3)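 NCI60 panel at the NCI Developmental Therapeutics Program. Only compounds active in the 10 µM screen went to dose-response testing. GI50, the concentration giving 50% of maximal inhibition of proliferation, and TGI, the concentration giving total growth inhibition, were derived from the dose-response curves.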

A549 = experiment: Growth inhibition of human A549/ATCC cells incubated for 48 hrs by sulforhodamine B assay; outline: as §1
OVCAR-4 [5] = experiment: Growth inhibition of human OVCAR-4 cells assessed as cell growth at 0.01 uM incubated for 48 hrs by sulforhodamine B assay relative to control; conditions: read-out: Activity
Malme-3M = experiment: Growth inhibition of human Malme-3M cells assessed as cell growth at 100 uM incubated for 48 hrs by sulforhodamine B assay relative to control; conditions: read-out: Activity
MCF7 = experiment: Growth inhibition of human MCF7 cells assessed as cell growth at 100 uM incubated for 48 hrs by sulforhodamine B assay relative to control; conditions: read-out: Activity
OVCAR-4 [6] = experiment: Growth inhibition of human OVCAR-4 cells incubated for 48 hrs by sulforhodamine B assay; outline: as §2
HCC 2998 = experiment: Growth inhibition of human HCC 2998 cells incubated for 48 hrs by sulforhodamine B assay
RPMI-8226 = experiment: Growth inhibition of human RPMI-8226 cells assessed as cell growth at 1 uM incubated for 48 hrs by sulforhodamine B assay relative to control; conditions: read-out: Activity
NCI-H23 [7] = experiment: Growth inhibition of human NCI-H23 cells incubated for 48 hrs by sulforhodamine B assay; outline: as §3
CAKI-1 = experiment: Growth inhibition of human CAKI-1 cells assessed as cell growth at 1 uM incubated for 48 hrs by sulforhodamine B assay relative to control; conditions: read-out: Activity; outline: as §1
CCRF-CEM = experiment: Growth inhibition of human CCRF-CEM cells assessed as cell growth at 0.01 uM incubated for 48 hrs by sulforhodamine B assay relative to control; conditions: read-out: Activity; outline: as §1
NCI-H226 = experiment: Growth inhibition of human NCI-H226 cells assessed as cell growth at 100 uM incubated for 48 hrs by sulforhodamine B assay relative to control; conditions: read-out: Activity
[8] = read-out: LC50 (the source's name)

Structure (SMILES): CCc1cccc(C)c1NC(=O)c1sc2nc3c(cc2c1N)C(=O)CCC3
- growth at 1 µM (IGROV-1): 59%
- growth at 0.1 µM (NCI-H23 [1]): 100%
- growth at 0.01 µM (NCI-H23 [2]): 99%
- growth at 1 µM (HOP-92 [3]): 39%
- growth at 1 µM (U-251): 37%
- growth at 100 µM (786-0): 11%
- growth at 0.01 µM (SR): 96%
- growth at 1 µM (A498): -16%
- growth at 0.01 µM (SF-539): 89%
- growth at 1 µM (SW-620): 17%
- growth at 1 µM (M14): 17%
- growth at 0.01 µM (KM12): 96%
- growth at 100 µM (SF-295): 1%
- growth at 0.01 µM (SNB-19): 96%
- GI50 (T47D): 517 nM
- TGI (T47D): ≥ 100 µM
- CC50 (T47D; [8]): > 100 µM
- growth at 0.01 µM (HOP-92 [4]): 82%
- growth at 1 µM (OVCAR-5): 59%
- GI50 (NCI/ADR-RES): 558 nM
- CC50 (NCI/ADR-RES; [8]): > 100 µM
- GI50 (A549): 593 nM
- TGI (A549): > 100 µM
- CC50 (A549; [8]): > 100 µM
- growth at 0.01 µM (OVCAR-4 [5]): 89%
- growth at 100 µM (Malme-3M): -1%
- growth at 100 µM (MCF7): -1%
- GI50 (OVCAR-4 [6]): 10 nM
- TGI (OVCAR-4 [6]): > 100 µM
- CC50 (OVCAR-4 [6]; [8]): > 100 µM
- GI50 (HCC 2998): 1330 nM
- TGI (HCC 2998): > 100 µM
- CC50 (HCC 2998; [8]): > 100 µM
- growth at 1 µM (RPMI-8226): 44%
- GI50 (NCI-H23 [7]): 733 nM
- LC50 (50% lethal concentration) (NCI-H23 [7]): > 100 µM
- TGI (NCI-H23 [7]): > 100 µM
- growth at 1 µM (CAKI-1): 31%
- growth at 0.01 µM (CCRF-CEM): 97%
- growth at 100 µM (NCI-H226): 8%
